STAT1 blocker – inhibitors of IFN-gamma induced STAT1 signaling; NIH 3T3 STAT1-luciferase reporter, luminescence; inhibition, % at 5.5 µM; hit rate 0.35% among 200,000; AID 920;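 active means inhibition above a set limit, the mean inhibition across all tested compounds plus 3 SD, cut at about 34% in these data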;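 further: 0% = IFN-gamma with DMSO and 100% = IFN-gamma with 300 µM nifuroxazide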
STAT3 act – STAT3 signaling activation; AID 871; U3A cells, IL-6 STAT3-luciferase reporter, luminescence; 100% = signal with IL-6 EC80 alone; hit rate 0.91% among 190,000; activation (% of control), % at 5.6 µM;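 active means activation above the screen-wide mean of compound activation plus 3 SD, cut at about 130% in these data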;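 further: 0% = background luminescence of wells with medium and substrate only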
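System – human U3A cells carrying STAT3-luciferase construct · Probe or stimulus – Interleukin-6, 33 ng/mL · Schedule – compound 1 h, then IL-6 6 h at 37 °C · Signal – luminescence from STAT3-driven luciferase reporter · Evaluation – percent of IL-6-only median luminescence · Benchmarks – IL-6-only high control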
NF-kB neuron act – NF-kB expression increase, human neuronal cells | NF-kB reporter expression; hits give high values | hit rate 1.6% among 190,000 | fold change at 12.5 µM; in the data active means fold change above about 3.3
APP 5'UTR act – activates APP 5'UTR luciferase reporter | hit rate 1% among 190,000 | activation, % at 2 µM | SH-SY5Y APP 5'UTR luciferase reporter, luminescence; zero percent = DMSO vehicle wells;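 active means activation above a set limit, based on mean plus 3 SD of controls, cut at about 140% in these data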
STAT1 activator – increases IFN-gamma driven STAT1 reporter signal; NIH 3T3 STAT1-luciferase reporter, luminescence; 100% = IFN-gamma alone, no compound; activation (% of control), % at 5.5 µM; hit rate 2.6% among 200,000; AID 932;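 active means activation above the screen-wide mean activation plus 3 SD, cut at about 130% in these data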;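 further: raw ratio to IFN-gamma control signal so 100% means no change and 0% no light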
STAT3 inh-1 – inhibitors of IL-6 induced STAT3 signaling; U3A cells, IL-6 STAT3-luciferase reporter, luminescence; host cell line lacks STAT1; AID 862; inhibition, % at 5.5 µM; hit rate 0.89% among 190,000;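 active means inhibition above the mean inhibition across all screened compounds plus 3 SD, cut at about 44% in these data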;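 further: 0% = DMSO only wells and 100% = 100 µM nifuroxazide control wells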
STAT3 inh-2 – confirmation of STAT3 signaling inhibitors; U3A cells, IL-6 STAT3 luciferase reporter, luminescence; cell line lacks STAT1; AID 1265; inhibition, % at 5.7 µM; hit rate 45% among 1,200; shares compounds with STAT3 inh-1;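 active means inhibition above the hit cutoff computed for the primary STAT3 screen, cut at about 44% in these data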;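 further: 0% = IL-6 plus DMSO and 100% = IL-6 plus nifuroxazide control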
NFkB inh STAT3ct – inhibits NF-kappaB, counter-screen to STAT3 inhibitors; HEK293T NF-kB luciferase reporter, TNF-alpha induced; inhibition, % at 5.7 µM; AID 1308; shares compounds with STAT3 inh-1; hit rate 36% among 1,200;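 active means inhibition above the mean of solvent-only control wells plus 3 SD, cutoff set per campaign, cut at about 13% in these data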;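 further: 0% = TNF-alpha with DMSO and 100% = TNF-alpha with MG high control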
STAT1 inh 2 – inhibits STAT1, counter-screen to STAT3 inhibitors; NIH 3T3 STAT1-luciferase reporter, IFN-gamma induced, luminescence; hit rate 27% among 1,200; inhibition, % at 5.7 µM; shares compounds with STAT3 inh-1;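 active means inhibition above the mean plus 3 SD of solvent-only control wells, limit set per screening run, cut at about 16% in these data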;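 further: 0% = DMSO with IFN-gamma and 100% = nifuroxazide control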
* hit, by the source's call. Most compounds without a hit are left out; they make up all but 5.1% or so of the library.

How did O=[N+]([O-])c1ccc2c(c1)ncn2-c1ccccc1 do in these assays?
STAT1 blocker: -25; STAT3 act: 87; NF-kB neuron act: 1.2; APP 5'UTR act: 5; STAT1 activator: 122; STAT3 inh-1: 20

How did NC(=O)C1CCN(c2nc(-c3ccc(Br)cc3)cs2)CC1 do in these assays?
STAT1 blocker: -35; STAT3 act: 95; NF-kB neuron act: 1.8; APP 5'UTR act: 54; STAT1 activator: 131*; STAT3 inh-1: 10

How did CC(=O)Nc1ccc2oc(-c3ccccc3Br)nc2c1 do in these assays?
STAT1 blocker: -24; STAT3 act: 65; NF-kB neuron act: 7.3*; APP 5'UTR act: 162*; STAT1 activator: 122; STAT3 inh-1: 48*; STAT3 inh-2: 12; NFkB inh STAT3ct: -38; STAT1 inh 2: -127

Results for O=C(Nc1ccccc1)c1ccncc1 ?
STAT1 blocker: -4; STAT3 act: 101; NF-kB neuron act: 1.2; APP 5'UTR act: 14; STAT1 activator: 104; STAT3 inh-1: -1

What do the screens show for `COc1ccc(-c2cc(=O)c3cc(OC)ccc3o2)cc1`?
STAT1 blocker: -25; STAT3 act: 42; NF-kB neuron act: 5.3*; APP 5'UTR act: 155*; STAT1 activator: 122; STAT3 inh-1: 73*; STAT3 inh-2: 53*; NFkB inh STAT3ct: 31*; STAT1 inh 2: -47

Results for CCCSc1nc(C)c2cc(C)cc(C)c2n1 ?
STAT1 blocker: 12; STAT3 act: 98; NF-kB neuron act: 0.98; APP 5'UTR act: -3; STAT1 activator: 89; STAT3 inh-1: 0

How did COC(=O)c1ccc(-c2nc3ccc(C)cc3o2)cc1 do in these assays?
STAT1 blocker: -22; STAT3 act: 47; NF-kB neuron act: 7*; APP 5'UTR act: 25; STAT1 activator: 120; STAT3 inh-1: 68*; STAT3 inh-2: 43; NFkB inh STAT3ct: -30; STAT1 inh 2: -82

What do the screens show for `O=C(NCC(=O)N(c1cccnc1)C(C(=O)NC1CCCC1)c1cccs1)c1ccco1` (stereo not given)?
STAT1 blocker: -3; STAT3 act: 98; NF-kB neuron act: 1.2; APP 5'UTR act: -19; STAT1 activator: 100; STAT3 inh-1: 8

What do the screens show for `O=C1NC(c2ccc(Br)cc2)Nc2sc3c(c21)CCC3` (stereo not given)?
STAT1 blocker: -4; STAT3 act: 94; NF-kB neuron act: 1.4; APP 5'UTR act: 19; STAT1 activator: 103; STAT3 inh-1: 12

Results for C=CCNC(=S)NNC(=O)COc1ccc(Br)cc1 ?
STAT1 blocker: -14; STAT3 act: 97; NF-kB neuron act: 1.2; APP 5'UTR act: -1; STAT1 activator: 113; STAT3 inh-1: 4

Results for COc1ccccc1N1CCN(C(=O)CSc2nnc3n2C(C)(C)Cc2ccccc2-3)CC1 ?
STAT1 blocker: 20; STAT3 act: 52; NF-kB neuron act: 0.55; APP 5'UTR act: 7; STAT1 activator: 82; STAT3 inh-1: 57*; STAT3 inh-2: 53*; NFkB inh STAT3ct: 14*; STAT1 inh 2: 19*

Results for Cc1ccc(C(=O)COC(=O)c2cccs2)cc1 ?
STAT1 blocker: 25; STAT3 act: 64; NF-kB neuron act: 7.5*; APP 5'UTR act: 198*; STAT1 activator: 77; STAT3 inh-1: 47*; STAT3 inh-2: 6; NFkB inh STAT3ct: -23; STAT1 inh 2: -66

Results for CCN(CC(=O)Nc1cc(C)nn1-c1nc(C)cc(C)n1)Cc1ccccc1 ?
STAT1 blocker: -3; STAT3 act: 101; NF-kB neuron act: 0.84; APP 5'UTR act: 6; STAT1 activator: 103; STAT3 inh-1: -4

Results for COc1ccc(Br)cc1C(=O)Nc1cccc(NC(=O)c2ccco2)c1 ?
STAT1 blocker: 6; STAT3 act: 82; NF-kB neuron act: 0.3; APP 5'UTR act: -24; STAT1 activator: 94; STAT3 inh-1: 24

How did CC(=O)N1CCc2c(sc(NC(=O)c3ccc([N+](=O)[O-])o3)c2C#N)C1 do in these assays?
STAT1 blocker: -16; STAT3 act: 54; NF-kB neuron act: 1; APP 5'UTR act: -62; STAT1 activator: 115; STAT3 inh-1: 58*; STAT3 inh-2: 27; NFkB inh STAT3ct: -19; STAT1 inh 2: 22*

How did O=C(O)c1ccc(N=NN2CCCC2)cc1 do in these assays?
STAT1 blocker: -13; STAT3 act: 99; NF-kB neuron act: 1.3; APP 5'UTR act: -1; STAT1 activator: 110; STAT3 inh-1: 7

What do the screens show for `O=c1oc2ccccc2cc1-c1nc2c(s1)CCCC2`?
STAT1 blocker: 31; STAT3 act: 42; NF-kB neuron act: 1.7; APP 5'UTR act: 188*; STAT1 activator: 71; STAT3 inh-1: 74*; STAT3 inh-2: 48*; NFkB inh STAT3ct: 31*; STAT1 inh 2: -39

What do the screens show for `Cc1cc(C)nc(NCCO)n1`?
STAT1 blocker: 2; STAT3 act: 107; NF-kB neuron act: 1.4; APP 5'UTR act: -1; STAT1 activator: 96; STAT3 inh-1: -6

Results for Cc1cc(-n2c(C)cc(C(=O)CSc3ncnc4ccccc34)c2C)no1 ?
STAT1 blocker: 18; STAT3 act: 41; NF-kB neuron act: 1.1; APP 5'UTR act: -4; STAT1 activator: 83; STAT3 inh-1: 75*; STAT3 inh-2: 75*; NFkB inh STAT3ct: 25*; STAT1 inh 2: 23*

What do the screens show for `N#Cc1c(/N=C/c2cc3ccccc3s2)sc2c1CCC2`?
STAT1 blocker: -20; STAT3 act: 98; NF-kB neuron act: 0.76; APP 5'UTR act: 12; STAT1 activator: 118; STAT3 inh-1: 5

What do the screens show for `CCOc1ccc2nc3sc(C(=O)N4CCOCC4)c(N)c3cc2c1`?
STAT1 blocker: 17; STAT3 act: 53; NF-kB neuron act: 3; APP 5'UTR act: 220*; STAT1 activator: 85; STAT3 inh-1: 56*; STAT3 inh-2: 2; NFkB inh STAT3ct: -6; STAT1 inh 2: -8

How did Cc1ccc(Nc2nnc(SCc3cc(=O)n4ccsc4n3)s2)c(C)c1 do in these assays?
STAT1 blocker: 7; STAT3 act: 108; NF-kB neuron act: 0.88; APP 5'UTR act: -4; STAT1 activator: 94; STAT3 inh-1: -5
